# Rows were chosen to be rich in hits. Some 2.8% of all compounds tested hit in one or more screens of this group.
# HTRA1 inhibitor: HTRA1 (human) protease inhibition; actives 0.5% (n = 340,000); inhibition, % at 5.96 µM; AID 504803; Q92743; recombinant HTRA1, FP-rhodamine activity-based probe, fluorescence polarization; in the data active = inhibition above about 36%;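 note: 0% = enzyme with DMSO and 100% = wells lacking enzyme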
# pPAFAH inh: pPAFAH (human) enzyme inhibition. Q13093. recombinant pPAFAH, FP-rhodamine probe fluorescence polarization. inhibition, % at 3.39 µM. actives 1.5% (n = 330,000). AID 463082;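 active = inhibition above the mean inhibition across the screen plus 3 SD, cut at about 25% in these data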;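 note: inhibitors block binding of the rhodamine activity-based probe so polarization drops; 0% = enzyme with DMSO and 100% = wells lacking pPAFAH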
# Target sequence (Q13093 whole entry, looked up): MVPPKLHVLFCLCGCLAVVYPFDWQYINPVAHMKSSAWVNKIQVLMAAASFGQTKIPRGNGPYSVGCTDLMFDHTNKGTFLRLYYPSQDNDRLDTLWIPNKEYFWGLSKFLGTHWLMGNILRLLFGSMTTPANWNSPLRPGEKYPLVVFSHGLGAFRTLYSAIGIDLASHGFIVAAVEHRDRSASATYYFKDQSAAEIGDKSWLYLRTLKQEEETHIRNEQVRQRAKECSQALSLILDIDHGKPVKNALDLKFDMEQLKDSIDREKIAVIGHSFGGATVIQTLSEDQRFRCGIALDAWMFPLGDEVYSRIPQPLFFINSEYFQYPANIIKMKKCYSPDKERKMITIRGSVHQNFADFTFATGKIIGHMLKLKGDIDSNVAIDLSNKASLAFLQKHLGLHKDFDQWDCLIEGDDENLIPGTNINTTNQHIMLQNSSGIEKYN
# PAFAH1B3 inh: blocks human PAF acetylhydrolase 1B catalytic subunit 3 | recombinant PAFAH1B3, FP-rhodamine probe, fluorescence polarization | actives 0.28% (n = 340,000) | AID 492972 | inhibition, % at 3.39 µM;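 active = inhibition above the screen-wide average of all tested compounds plus 3 SD, cut at about 25% in these data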;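 note: 0% = enzyme with DMSO only and 100% = wells lacking PAFAH1B3 protein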
# Target sequence (Q15102 whole entry, looked up): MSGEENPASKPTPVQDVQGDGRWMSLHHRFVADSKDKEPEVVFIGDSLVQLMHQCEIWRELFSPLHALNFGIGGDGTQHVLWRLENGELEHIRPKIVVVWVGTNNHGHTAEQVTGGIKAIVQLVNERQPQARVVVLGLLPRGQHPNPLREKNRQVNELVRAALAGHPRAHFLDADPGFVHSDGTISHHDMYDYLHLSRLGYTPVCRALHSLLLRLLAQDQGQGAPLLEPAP
# mABHD4 FP: inhibitors of mouse ABHD4 | inhibition, % at 8.92 µM | actives 0.54% (n = 370,000) | AID 720543 | Q8VD66 | purified mABHD4, FP-Rh probe fluorescence polarization;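 active = inhibition exceeding the mean over every tested compound plus 3 SD, cut at about 30% in these data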;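 note: 0% = plate median of compound wells and 100% = S159A mutant with DMSO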
#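 Assay system: wild-type mouse ABHD4 protein; compound: single nominal dose of 8.92 µM, 0.89% DMSO final; schedule: 45 min + 60 min at 25 °C; measured by: FP readout, ex 525 nm / em 598 nm; evaluation: % inhibition of FP-Rh probe binding versus controls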
# PAFAH2 FP inh: PAFAH2 (human) inhibition. actives 0.99% (n = 340,000). AID 492956. Q99487. inhibition, % at 3.39 µM. recombinant PAFAH2, FP-rhodamine activity probe, fluorescence polarization;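 active = inhibition above the mean over all tested compounds plus 3 SD, cut at about 30% in these data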;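 note: inhibitors block probe labeling of enzyme so polarization drops; 0% = enzyme with DMSO and 100% = wells lacking PAFAH2 protein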
# PAFAH1B2 inh: blocks human PAF acetylhydrolase 1b catalytic subunit 2 | P68402 | recombinant PAFAH1B2, FP-rhodamine activity probe, fluorescence polarization | inhibition, % at 3.39 µM | actives 1.2% (n = 340,000);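 active = inhibition above the mean of all tested compounds plus 3 SD, cut at about 24% in these data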;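 note: 0% = enzyme with DMSO and 100% = wells lacking PAFAH1B2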
# ABHD4 confirm: confirmation of mouse ABHD4 inhibitors; shares compounds with mABHD4 FP; purified mABHD4, FP-Rh probe fluorescence polarization; inhibition, % at 8.92 µM; actives 55% (n = 1,800); AID 720658;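 active = mean inhibition across replicates above the hit cutoff set in the primary screen, cut at about 30% in these data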;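 note: 0% = wild-type ABHD4 with DMSO and 100% = catalytically dead S159A mutant with DMSO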
# An asterisk follows results filed as active; nt = not tested or not shown.
SMILES,HTRA1 inhibitor,pPAFAH inh,PAFAH1B3 inh,mABHD4 FP,PAFAH2 FP inh,PAFAH1B2 inh,ABHD4 confirm
Cc1ccc(-c2cc(NC(=O)Cc3c(C)[nH]c4ccccc34)ccc2Nc2cccnc2)cc1,nt,nt,nt,32*,nt,nt,37*
COC(=O)C1CN(Cc2cn(Cc3ccc(Cl)cc3)nn2)CCS(=O)(=O)N1Cc1ccc(C)cc1 (stereo unspecified),nt,nt,nt,-5,nt,nt,nt
Cc1cc(N2CCN(C(=O)Oc3ccc(-c4ccccc4)cn3)CC2)c2ccccc2n1,nt,nt,nt,12,nt,nt,nt
COc1ccc(/C=N/NC(=O)c2nn(-c3ccccc3)c(=O)c3c(N)scc23)cc1,21,21,6,46*,3,5,27
CC1(c2nnnn2Cc2ccccc2)CCCC(=O)N1Cc1cccs1 (stereo unspecified),nt,nt,nt,-1,nt,nt,nt
Cc1nn(-c2ccccc2)c2c1C(c1ccc([N+](=O)[O-])cc1)C(C#N)=C(N)O2 (stereo unspecified),11,5,8,42*,11,8,11
O=C1NN(c2ccccc2)C(=O)/C1=C\c1ccc(-c2cc([N+](=O)[O-])ccc2O)o1,15,nt,33*,34*,30*,13,44*
CCOc1ccccc1NC1=CC(=O)CC(c2ccccc2)C1 (stereo unspecified),-17,4,-6,37*,2,1,-6
CN1C2=N[C@@H](c3cccc(C(F)(F)F)c3)CC(=O)N2/C(=C\c2ccccc2)[C@H]1c1ccccc1,nt,nt,nt,17,nt,nt,nt
CCOC(=O)c1c(CSc2ccccc2)n(C)c2cc(Br)c(O)c(CN(C)C)c12,-6,1,4,39*,2,4,9
COc1cc2cc(C)nc(Cc3cccc4ccccc34)c2cc1OC,-18,3,-3,33*,-1,7,41*
O=C(O)c1ccc(Nc2ccc(Cl)c(Cl)c2)c([N+](=O)[O-])c1,-6,nt,3,44*,2,3,62*
CCOC(=O)N1CCc2cc(OC)c(OC)c3c2c1cc1cc(OC)c(OC)cc13,10,nt,12,63*,19,8,69*
COc1ccc(C(=O)OCC(=O)Nc2ncc([N+](=O)[O-])s2)cc1OC,9,24,30*,38*,40*,9,25
Cc1nn(-c2cccc(Cl)c2)c2c1C(c1ccncc1)C(C#N)=C(N)O2 (stereo unspecified),31,17,7,48*,20,6,50*
COC(=O)[C@]12C[C@H](CC(=O)N3CCSCC3)C(=O)N(CCc3ccc(OC)c(OC)c3)C1=C[C@H](C(C)(C)C)O[C@@H]2C,nt,nt,nt,0,nt,nt,nt
Cc1nn(-c2cccc(Cl)c2)c2c1C(c1cccnc1)C(C#N)=C(N)O2 (stereo unspecified),23,14,-1,31*,7,-2,6
CCS(=O)(=O)NCc1ccc2c(c1)cc(C)n2C,22,7,2,-2,0,9,nt
COc1ccccc1N(C)c1cc2c(c3c1ccn3C)C1CCC2C1 (stereo unspecified),nt,nt,nt,33*,nt,nt,12
Cc1c(C)n2c(SCC(=O)NC3CCCCC3)nnc2[nH]c1=O,6,7,2,31*,4,4,5
CCOC(=O)[C@]12CCCC=C1N(Cc1ccc(OC)cc1)C(=O)[C@@H]2CC(=O)NCc1ccc(OC)c(OC)c1,nt,nt,nt,-5,nt,nt,nt
O=C(NCc1ccc(C(=O)NCC2CCCO2)cc1)c1cccc(Br)c1 (stereo unspecified),nt,nt,nt,-2,nt,nt,nt
O=C(Nc1cccc(S(=O)(=O)N2CCCCC2)c1)c1ccccc1NS(=O)(=O)c1ccc(F)cc1,-35,24,3,-2,4,7,nt
O=C1CC(c2ccco2)Sc2ccccc2N1 (stereo unspecified),-1,-5,6,-2,3,-2,nt
Fc1ccccc1Cn1ccc2ccc(-c3ccc4ccn(Cc5ccccc5)c4c3)cc21,nt,nt,nt,3,nt,nt,nt
SMILES,HTRA1 inhibitor,pPAFAH inh,PAFAH1B3 inh,mABHD4 FP,PAFAH2 FP inh,PAFAH1B2 inh,ABHD4 confirm
CN1C2=N[C@H](c3ccccc3Br)CC(=O)N2/C(=C\c2ccccc2)[C@@H]1c1ccccc1,nt,nt,nt,-9,nt,nt,nt
Nc1ncc(N=Nc2cc(C(=O)O)ccc2Cl)s1,5,26*,22,42*,22,8,62*
CC(C)[C@H](NC(=O)OC(C)(C)C)c1nnc(S(=O)(=O)Cc2c(F)cccc2Cl)o1,4,-4,3,31*,5,6,25
CC(CCN1CCC(C(O)(c2ccccc2)c2ccccc2)CC1)Oc1cccc(F)c1 (stereo unspecified),nt,nt,nt,10,nt,nt,nt
CC1(C)Oc2cc(N)c([N+](=O)[O-])cc2O1,7,19,7,41*,2,-5,-11
COc1ccc2c(c1)c(/C=N/Nc1nc3ccccc3[nH]1)c(C)n2C,29,18,12,33*,12,12,59*
O=[N+]([O-])c1ccccc1N=Nc1ccc(O)cc1O,nt,nt,nt,32*,nt,nt,54*
NS(=O)(=O)c1ccc(NS(=O)(=O)c2cccs2)cc1,-5,-3,1,-7,-2,-1,nt
COc1ccc(CN2C(=O)[C@@](O)(c3cccn3C)c3cc(F)ccc32)cc1,nt,nt,nt,-5,nt,nt,nt
COC(=O)c1cc(C(C)c2c[nH]c3ccccc23)n2ccccc12 (stereo unspecified),nt,nt,nt,-2,nt,nt,nt
CCOc1cc(C(=O)NCC(C)(C)CNC(=O)c2cc(OCC)c(OCC)c(OCC)c2)cc(OCC)c1OCC,nt,0,nt,36*,nt,nt,34*
COc1cccc(CNC(=O)COC(=O)c2cccc(S(=O)(=O)N3CCN(C(C)=O)CC3)c2)c1,1,16,3,1,17,3,nt
Cc1ccccc1CNC(=S)OC1CCC12CCC(c1ccccc1)CC2 (stereo unspecified),nt,nt,nt,-18,nt,nt,nt
Cc1c(C(=O)OCC(=O)NCC2CCCO2)oc2ccccc12 (stereo unspecified),2,6,14,1,6,8,nt
Nc1[nH]c(C(=O)c2ccccc2)c(-c2ccc(Cl)cc2)c1C(=O)NCCc1c[nH]c2ccccc12,nt,nt,nt,31*,nt,nt,23
Cc1cccc2c1c1ccc3c(c1n2C)C(=O)C=CC3=O,31,nt,20,48*,7,10,71*
O=C(/C=C1\C(=O)Nc2ccccc21)/C=C1\C(=O)Nc2ccccc21,25,nt,4,41*,5,8,24
CCN(CC)C(=O)c1sc2nc(Cc3ccccc3)[nH]c(=O)c2c1C,-14,3,-2,37*,-4,-5,40*
O=C(O)c1cc(-c2ccc(/C=N/NC(=S)Nc3ccccc3)o2)ccc1Cl,nt,23,nt,39*,nt,nt,50*
Cc1cccc(C(=O)O/N=C(\N)c2ccc(Br)cc2)c1,-10,2,-2,-1,4,5,nt

# From PubChem
